From PubChem BioAssay
Beta2AR agonist: beta2AR agonists driving receptor internalization, primary screen, cell-based, FAP fluorogen, flow cytometry. AID 504454, 2011. Beta-2 adrenergic receptor (Homo sapiens), P07550. Am2.2-beta2AR cells. 0.43% of 340,000 active. response, % (test concentration not listed);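 active means response above a set limit, near 3 SD of response in nonfluorescent compounds, cut at about 42% in these data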
Target sequence (P07550 whole entry, looked up): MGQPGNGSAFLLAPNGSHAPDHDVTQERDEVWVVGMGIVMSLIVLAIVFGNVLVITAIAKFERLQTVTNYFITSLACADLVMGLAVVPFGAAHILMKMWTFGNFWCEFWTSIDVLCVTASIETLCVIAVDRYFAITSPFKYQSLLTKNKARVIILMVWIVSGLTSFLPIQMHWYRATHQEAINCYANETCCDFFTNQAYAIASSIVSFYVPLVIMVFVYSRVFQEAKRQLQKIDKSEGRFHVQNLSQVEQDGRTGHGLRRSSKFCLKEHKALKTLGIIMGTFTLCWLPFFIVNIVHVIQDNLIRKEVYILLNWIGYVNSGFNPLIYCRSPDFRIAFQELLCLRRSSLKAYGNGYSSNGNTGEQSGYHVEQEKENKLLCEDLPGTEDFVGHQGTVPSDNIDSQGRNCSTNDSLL
CHOP inhibitor: inhibitors of CHOP promoter induction, primary screen, cell-based, unfolded protein response, luciferase reporter. CHO-K1 CHOP-promoter luciferase, tunicamycin-induced, 15-18 h. inhibition, % at 10 µM. 3.8% of 220,000 active. AID 2732, 2010;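 active means compounds that reduced the stress-induced luciferase reporter signal by more than about 70% of percent inhibition, limit read from the data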;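 further: 0% = tunicamycin plus vehicle and 100% = wells without tunicamycin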
UPR XBP1 act: activators of adaptive XBP1 UPR arm, primary screen, cell-based, CHO-XBP1 luciferase reporter, luminescence, uHTS. IRE1-XBP1 UPR activation; percent of tunicamycin response, DMSO as zero. activation, % at 20 µM. 0.33% of 330,000 active;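 active means versus positive control, 20 µM dose yields 30% or more activation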;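 further: 100% = tunicamycin at 10 µg/mL and 0% = DMSO only wells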
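Signal: luciferase luminescence; Assay system: CHO-XBP1 luciferase reporter cells; Amount: one thousand reporter cells per well; Dosing: 20 µM single concentration, DMSO 1%; Benchmarks: high control tunicamycin 10 µg/mL final, low control DMSO vehicle only; Schedule: 6 h compound exposure at 37 °C, 5% CO2; Evaluation: percent activation relative to tunicamycin reference.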
pCIP destab: p/CIP-EGFP fusion destabilizers, primary screen, fluorescence, F442A cells; Q05BA5; 16 h; decrease of EGFP signal, % at 10 µM; 0.01% of 290,000 active; AID 1984, 2009;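 active means EGFP signal decrease of at least 30% at 10 µM or well 3 SD below plate mean, unless failing retest; inactive means the rest, including hits failing retest or dose response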
CHOP UPR activ: activators of apoptotic CHOP UPR arm, primary screen, cell-based, CHO-CHOP luciferase reporter, luminescence, uHTS. UPR activation; percent of tunicamycin response over DMSO baseline. 0.34% of 330,000 active. activation, % at 10 µM;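 active means at 10 µM dose, activation of 40% or more, normalized to positive control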;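 further: 100% = tunicamycin at 10 µg/mL and 0% = DMSO alone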
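Evaluation: % reporter activation, DMSO baseline versus tunicamycin full activation; System: CHO-CHOP luciferase reporter cell line; Input: 500 cells/well; Incubation: 6 h compound treatment, 37 °C; Measured by: Steady-Glo luciferase luminescence; Dosing: one dose, 10 µM in 0.5% DMSO; Buffer or medium: F12 medium, 10% FBS; Benchmarks: positive tunicamycin 10 µg/mL, negative DMSO alone.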
Dynein cargo inh: inhibitors of GR-EGFP nuclear translocation, primary screen, dynein cargo transport inhibitor project, imaging, high-content, 3617.4 mouse cells; test concentration mostly 20 µM; stimulated with dexamethasone, 1 µM; stronger effect = lower value; z-score, hits read low; 0.47% of 220,000 active; AID 1381, 2008;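 active means plate z-score of nuclear minus cytoplasmic receptor signal below a set negative limit, without overly bright fluorescence or cell loss, cut at about -3.5 in these data, passing the limit was not always enough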;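 further: z-score of nuclear minus cytoplasmic ring GR-EGFP intensity difference per well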
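Buffer or medium: Induction medium lacking tetracycline, stripped serum | Also added: Dexamethasone agonist, 1.0 µM final, for 30 min | Timing: 48 h induction, 1 h compound, 30 min dex at 37 °C | Detection: Formaldehyde fixation, Hoechst nuclear stain, 10x automated fluorescence imaging | Measure: Nuclear versus cytoplasmic GR-EGFP signal, averaged per well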
Starred values were filed as active, the others as inactive; i = inactive; / = not tested or not shown. This is one part of a sample in which hits are shown more often than they occur.

SMILES	Beta2AR agonist	CHOP inhibitor	UPR XBP1 act	pCIP destab	CHOP UPR activ	Dynein cargo inh
O=C1C=CC(=O)c2c(O)c(N3CCN(CCOCCO)CC3)c(Br)c(O)c21	66*	/	/	/	/	/
CCOC(=O)CN1CCc2c(C)nc3c(-c4ccc(OC)c(OC)c4)cnn3c21	-4	-9	3	-5	0	/
CC(=C/c1ccccc1)/C=N/Nc1nc(N2CCCCC2)nc(N2CCCCC2)n1	23	50	6	1	5	-0.63
Cc1ccc(-c2nnn(CC(=O)Nc3cccc4c3CCCC4)n2)o1	-6	81*	1	0	0	-0.15
Oc1ccc(Cl)cc1Nc1nc(NCC2CCCO2)c2ccccc2n1 (stereo unspecified)	27	/	-2	/	3	/
Cc1cccc(NC(=O)Nc2ccc(C)cc2Br)c1	-1	90*	5	9	4	-0.67
CCOc1ccc(S(=O)(=O)N2CCC(C(=O)OC(C)C(=O)NC3CCCCC3C)CC2)cc1 (stereo unspecified)	2	/	-6	/	1	/
Cc1cc2oc3ccc(NCCCn4ccnc4)cc3c(=O)c2cc1C	-10	/	6	/	2	/
CCCCOP(=O)(OCCCC)C(Nc1ccccc1)c1ccc2c(c1)OCO2 (stereo unspecified)	7	91*	/	-2	/	0.044
O=C(NCC1CCCO1)c1cc2cc(Cl)ccc2[nH]1 (stereo unspecified)	4	/	0	-8	4	/
COc1cccc(-c2nc3ccccc3s2)c1O	-7	11	-2	-3	1	i
O=[N+]([O-])c1cc([N+](=O)[O-])c2n[nH]c(-c3ccccc3)c2c1	2	72*	-3	-7	1	-0.45
CCS(=O)(=O)Nc1ccc(-c2cc(-c3ccccc3)c3cc(C)ccc3n2)cc1	19	87*	/	-6	/	1
O=C1CC(c2ccccc2)CC(O)=C1C=NCCN1CCNCC1 (stereo unspecified)	-7	95*	-3	4	-1	-0.058
Cc1ccc(S(=O)(=O)NCCc2nnc(SCc3cccnc3)n2C)cc1	2	/	-1	-2	3	/
COc1ccc(Nc2nc(N3CCCC3)c3ccccc3n2)cc1	18	57	6	-12	7	-1
Cc1ccc(S(=O)(=O)Nc2cc(-c3ccccc3)nn2C)cc1Cl	3	15	-2	-7	-1	0.29
CC(C)CCn1c(O)c(N=NC(=O)c2ccco2)c2ccccc21	-20	83*	5	-17	1	-0.54
CCOc1ccc2c(=O)c(Oc3ccccc3)c(C)oc2c1	2	76*	-2	-8	1	0.1
COc1cccc(CNCc2ccco2)c1O	-1	/	-4	2	0	/
COc1ccccc1N1CCN(c2ncc(C(=O)N3CCN(c4cccc(Cl)c4)CC3)c3ccccc23)CC1	13	86*	-1	-10	8	-1.3
O=C(Nc1nc(=O)c2ccccc2s1)c1ccc(Cl)cc1	-9	75*	16	-2	6	1
Cc1ccc(-c2nc(C#N)c(NCc3cccc4c3OCO4)o2)cc1	-6	50	1	-11	4	1.5
CCc1ccc(CSc2nccn2-c2ccccc2)cc1	-4	72*	-2	-13	-2	2.4
CCCc1nc(SCC(=O)c2ccccc2)c2c(=O)n(C)c(=O)n(C)c2n1	-12	74*	-2	-19	1	-0.76
SMILES	Beta2AR agonist	CHOP inhibitor	UPR XBP1 act	pCIP destab	CHOP UPR activ	Dynein cargo inh
COc1ccc(/C=C/C(=O)Nc2nnc(C(C)C)s2)cc1OC	17	59	-3	-7	4	0.6
Cc1cccc2sc(N(CCCN(C)C)C(=O)c3nc4ccccc4s3)nc12	3	75*	1	5	3	1.7
Nc1c(-c2ccccc2)cnn1-c1cccc([N+](=O)[O-])c1	1	-14	9	-2	5	-0.97
COc1ccc(S(=O)(=O)N2CCC(C(=O)NCC(=O)Nc3c(C)cccc3C)CC2)cc1OC	18	/	/	/	/	/
COc1ccc(-c2nnc(SCC(=O)NC3CCCc4ccccc43)n2N)cc1 (stereo unspecified)	-2	11	0	-7	0	-0.83
N#C/C(=C\c1ccncc1)C(=O)Nc1ccc(C(=O)O)cc1	-1	/	-2	-4	0	/
CCc1c(C(=O)N2CCCN(C)CC2)csc1C	-5	/	1	-6	0	/
C=C(C)C1CC=C(C)/C(=N/NC(=O)COc2ccc(C)cc2)C1 (stereo unspecified)	-25	70*	2	-4	2	2.8
CCOc1cc(/C=N/NS(=O)(=O)c2ccccc2)ccc1OS(=O)(=O)c1ccc(C)cc1	5	87*	-4	5	-2	0.45
Cc1ccccc1OCc1nc2ccccc2c(=O)n1/N=C/c1c[nH]c2ccccc12	9	88*	-1	-4	1	-0.51
CCOC(=O)C1=C(O)C(=O)NC(c2ccccc2)=C(OC2CCCCC2)C1	-3	37	0	4	0	0.022
Cc1ccc(NC(=O)CSc2nnc(-c3ccccc3C)o2)cc1C	-2	70*	2	-21	1	-1.2
Cc1cc(Cl)nc2c(C(C)C)cccc12	0	56	-2	8	-2	0.18
COc1ccc(C2/C=C\CN(C(=O)C3CC3)CC(=O)N2Cc2ccc(F)cc2)cc1 (stereo unspecified)	2	9	2	3	1	-0.22
O=C(COc1coc(CN2CCCc3ccccc32)cc1=O)Nc1ccccc1	-1	/	1	/	0	/
COc1ccc(S(=O)(=O)N(C)C)cc1NC(=O)COC(=O)Cn1cnc2ccccc2c1=O	7	/	0	/	-2	/
COc1cc(/C=C(\C#N)C(=O)c2ccc(O)c(O)c2)cc(I)c1O	-244	86*	-6	/	0	/
COc1ccc(/C=C/C=N/NC(=O)COc2ccc(OC)cc2)cc1	10	23	4	1	5	-0.35
O=S(=O)(N/N=C1/CC(c2ccccc2)Oc2ccccc21)c1ccc(Br)cc1 (stereo unspecified)	5	94*	2	-1	-1	-0.39
Cc1cccc2sc(N(CCCN(C)C)C(=O)c3ccc(S(=O)(=O)N4CCc5ccccc5C4)cc3)nc12	46*	/	24	0	36	/
CCCCCn1c(SCC(=O)OCC)nc2cc(C(=O)NCc3ccco3)ccc2c1=O	6	73*	0	-7	0	2.6
